Reference: ChEMBL document CHEMBL3232876, “Novel R-(+)-limonene-based thiosemicarbazones and their antitumor activity against human tumor cell lines” (Eur J Med Chem, 2014)
Activity calls are given as the source filed them. The rule behind the calls is not given here.

Legend:
[1] = Growth inhibition of human UACC62 cells after 48 hrs by sulforhodamine B assay; assay type: functional; details: UACC-62, 48 h
In short: (§1)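 Tumour lines from NCI and Vero from the Rio de Janeiro Cell Bank, grown in RPMI 1640 with 5% fetal bovine serum, with penicillin:streptomycin added to experimental cultures. Each compound was tested at four 10-fold dilutions; sulforhodamine B staining at time zero and 48 h. Proliferation was calculated against T0 and drug-free controls, and GI50 came from sigmoidal regression of the concentration-response curves. Representative experiment in triplicate.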

[2] = tested on: NCI-H460; assay: Growth inhibition of human NCI-H460 cells after 48 hrs by sulforhodamine B assay; assay type: functional; details: NCI-H460, 48 h; in short: as §1
[3] = Growth inhibition of human NCI-ADR-RES cells after 48 hrs by sulforhodamine B assay; assay type: functional; in short: as §1
[4] = Growth inhibition of human OVCAR3 cells after 48 hrs by sulforhodamine B assay; assay type: functional; details: OVCAR-3, 48 h; in short: as §1
[5] = tested on: U-251; assay: Growth inhibition of human U251 cells after 48 hrs by sulforhodamine B assay; assay type: functional; details: U-251, 48 h; in short: as §1
[6] = tested on: 786-0; assay: Growth inhibition of human 786-0 cells after 48 hrs by sulforhodamine B assay; assay type: functional; details: 786-0, 48 h; in short: as §1
[7] = tested on: MCF7; assay: Growth inhibition of human MCF7 cells after 48 hrs by sulforhodamine B assay; assay type: functional; details: MCF7, 48 h; in short: as §1
[8] = tested on: K562; assay: Growth inhibition of human K562 cells after 48 hrs by sulforhodamine B assay; assay type: functional; details: K562, 48 h; in short: as §1
[9] = tested on: PC-3; assay: Growth inhibition of human PC3 cells after 48 hrs by sulforhodamine B assay; assay type: functional; details: PC-3, 48 h; in short: as §1
[10] = tested on: PC-3; assay: Cytotoxicity against human PC3 cells assessed as cell death after 48 hrs by sulforhodamine B assay; assay type: functional
In short: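 NCI-supplied tumour cells in RPMI 1640 with 5% fetal bovine serum; experimental cultures also had penicillin:streptomycin. Cells were exposed for 48 h to four 10-fold concentrations (0.25 to 250 […]), with readings at time zero and at 48 h. LC50 (concentration giving 50% cell death) came from sigmoidal regression of concentration–response curves.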

[11] = (§2) Growth inhibition of African green monkey Vero cells after 48 hrs by sulforhodamine B assay; assay type: cell-based; details: chlorocebus sabaeus, Vero cells; in short: as §1
[12] = tested on: Vero; assay: as §2; assay type: cell-based; details: chlorocebus sabaeus, vero, 48 h; in short: as §1
[13] = tested on: HT-29; assay: Growth inhibition of human HT-29 cells after 48 hrs by sulforhodamine B assay; assay type: functional; details: HT-29, 48 h; in short: as §1
[14] = Ratio of compound GI50 to paclitaxel GI50 for African green monkey Vero cells; assay type: ADME, cell-based; details: chlorocebus sabaeus, read-out: RatioGI50

Row | GI50 [2] | GI50 [5] | GI50 [6] | GI50 [7] | GI50 [8] | GI50 [9] | Structure (SMILES) | GI50 [1] | TGI [1] | TGI [2] | GI50 [3] | TGI [3] | GI50 [4] | TGI [4] | TGI [5] | TGI [6] | TGI [7] | TGI [8] | TGI [9] | GI50 at 48 h [11] | TGI [12] | other results
1 | > 100 µM | > 100 µM | > 100 µM | > 100 µM | 45.6 µM | 9.5 µM | CC1=CC[C@H](C(C)(C)NC(=S)N/N=C/c2cccc([N+](=O)[O-])c2)CC1 | > 100 µM | > 100 µM | > 100 µM | > 100 µM | > 100 µM | > 100 µM | > 100 µM | > 100 µM | > 100 µM | > 100 µM | > 100 µM | 88 µM | > 100 µM | > 100 µM | GI50 [13]: 0.6 µM; TGI [13]: 21.9 µM
2 | 7.8 µM | 69.5 µM | 74.9 µM | 18.3 µM | 0.3 µM | 0.05 µM | CC1=CC[C@H](C(C)(C)NC(=S)N/N=C/c2ccc(Cl)cc2)CC1 | 11.2 µM | > 100 µM | 21.1 µM | 65.2 µM | 97.4 µM | 8.6 µM | 26.4 µM | > 100 µM | > 100 µM | > 100 µM | 16.9 µM | 1.7 µM | 70 µM | > 100 µM | GI50 [13]: 13.6 µM; TGI [13]: 70.5 µM
3 | 18 µM | 0.08 µM | 20.8 µM | 3.9 µM | 23.4 µM | 2.8 µM | CC1=CC[C@H](C(C)(C)NC(=S)N/N=C/c2ccc[nH]2)CC1 | 14.8 µM | 49.9 µM | 57.5 µM | 78 µM | > 100 µM | 33.5 µM | > 100 µM | 3.9 µM | > 100 µM | 11.5 µM | > 100 µM | > 100 µM | 20.5 µM | > 100 µM | GI50 [13]: 27.5 µM; TGI [13]: > 100 µM
4 | 13.5 µM | 9.7 µM | 11.7 µM | 9.3 µM | 0.1 µM | 13.5 µM | CC1=CC[C@H](C(C)(C)NC(=S)N/N=C/c2ccco2)CC1 | 10.7 µM | 14.1 µM | 10.8 µM | 9.8 µM | 14.1 µM | 10.8 µM | 13.8 µM | 81.5 µM | 9.8 µM | 53.7 µM | > 100 µM | 27.2 µM | 5.1 µM | 14.7 µM | GI50 [13]: 7.2 µM; TGI [13]: 26.9 µM
5 | > 100 µM | > 100 µM | > 100 µM | > 100 µM | > 100 µM | 0.6 µM | CC1=CC[C@H](C(C)(C)NC(=S)N/N=C/c2ccc(O)cc2)CC1 | > 100 µM | > 100 µM | > 100 µM | 82.1 µM | > 100 µM | > 100 µM | > 100 µM | > 100 µM | > 100 µM | > 100 µM | > 100 µM | 53.8 µM | > 100 µM | > 100 µM | GI50 [13]: > 100 µM; TGI [13]: > 100 µM
6 | > 100 µM | > 100 µM | > 100 µM | > 100 µM | > 100 µM | < 0.04 µM | CC1=CC[C@H](C(C)(C)NC(=S)N/N=C/c2ccc(F)cc2)CC1 | > 100 µM | > 100 µM | > 100 µM | > 100 µM | > 100 µM | > 100 µM | > 100 µM | > 100 µM | > 100 µM | > 100 µM | > 100 µM | < 0.9 µM | > 100 µM | > 100 µM | GI50 [13]: > 100 µM; TGI [13]: > 100 µM

Row | Structure (SMILES) | GI50 [2] | GI50 [5] | GI50 [6] | GI50 [7] | GI50 [8] | GI50 [9] | GI50 [1] | TGI [1] | TGI [2] | GI50 [3] | TGI [3] | GI50 [4] | TGI [4] | TGI [5] | TGI [6] | TGI [7] | TGI [8] | TGI [9] | GI50 at 48 h [11] | TGI [12] | other results
7 | CC1=CC[C@H](C(C)(C)NC(=S)N/N=C/c2ccc(N(C)C)cc2)CC1 | 53.4 µM | 57.7 µM | 87 µM | 26.8 µM | 22.6 µM | < 0.04 µM | 45.1 µM | > 100 µM | > 100 µM | > 100 µM | > 100 µM | > 100 µM | > 100 µM | > 100 µM | > 100 µM | > 100 µM | > 100 µM | < 0.7 µM | 75.6 µM | > 100 µM | Activity [10]: Active; GI50 [13]: 46.5 µM; TGI [13]: > 100 µM
8 | COc1ccc(/C=N/NC(=S)NC(C)(C)[C@H]2CC=C(C)CC2)cc1 | 22.5 µM | 11.4 µM | 8.9 µM | 31.2 µM | 1.5 µM | < 0.04 µM | 13.3 µM | 70.4 µM | 47.8 µM | 43.8 µM | 50.4 µM | 7.9 µM | 21.2 µM | 71.9 µM | 29.6 µM | 37.7 µM | 30.7 µM | 1.2 µM | 12.2 µM | 70.1 µM | Activity [10]: Active; GI50 [13]: 8.4 µM; TGI [13]: 33.6 µM
9 | CC1=CC[C@H](C(C)(C)NC(=S)N/N=C/c2ccccc2[N+](=O)[O-])CC1 | 5 µM | 20.2 µM | 68.5 µM | 1.2 µM | 0.3 µM | 1.7 µM | 10.6 µM | 92.2 µM | 32.7 µM | 19.2 µM | > 100 µM | 8.5 µM | 25.8 µM | > 100 µM | > 100 µM | 94.7 µM | > 100 µM | 6.4 µM | 21.6 µM | > 100 µM | Activity [10]: Active; GI50 [13]: 7.9 µM; TGI [13]: 70.8 µM
10 | CC1=CC[C@H](C(C)(C)NC(=S)N/N=C/c2ccccc2O)CC1 | 1.9 µM | 6.4 µM | 4.6 µM | 2.2 µM | 0.8 µM | < 0.04 µM | 2.8 µM | 10.8 µM | 8.4 µM | 3.7 µM | 10.9 µM | 5.5 µM | 11.8 µM | 10.6 µM | 12.1 µM | 17.5 µM | > 100 µM | 0.9 µM | 3.1 µM | 11.2 µM | CC50 ([10]; PC-3, 48 h, read-out: LC50 (the source's name)): 12.3 µM; GI50 [13]: 10.9 µM; TGI [13]: 16.6 µM; selectivity ratio [14]: 100
11 | CC1=CC[C@H](C(C)(C)NC(=S)N/N=C/c2ccccc2)CC1 | 13 µM | 26.3 µM | 9.9 µM | 8.4 µM | 6.3 µM | 1.3 µM | 31.6 µM | > 100 µM | 53.9 µM | > 100 µM | > 100 µM | 8.7 µM | 20.6 µM | 71.4 µM | 67 µM | 84.4 µM | 47.6 µM | 5.7 µM | 20.5 µM | > 100 µM | Activity [10]: Active; GI50 [13]: 8.8 µM; TGI [13]: 22.2 µM
